Measured values reported in ChEMBL document CHEMBL2396631, “(+)-Altholactone exhibits broad spectrum immune modulating activity by inhibiting the activation of pro-inflammatory cytokines in RAW 264.7 cell lines” (Bioorg Med Chem, 2013).
The source made the active and inactive calls. No cut-off for these calls is given here.

Tests used:
RAW264.7 [1] = assay: Cytotoxicity against mouse RAW264.7 cells after 18 hrs by MTT assay; format: cell-based; details: RAW264.7, 18 h
Summary of the method: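 Murine macrophage RAW264.7 cells exposed to compound about 18 h, tested at 6.25–100 µM from DMSO stock. MTT added for 2 h, formazan dissolved in DMSO and read at 570 nm. IC50 given as mean ± SE, n = 3.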

[2] = Inhibition of LPS-induced NF-kappaB activation in mouse RAW264.7 cells after 18 hrs by luciferase assay; format: cell-based; details: RAW264.7, 18 h
Summary of the method: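 RAW264.7 cells stably carrying an NF-κB luciferase reporter plated at 5 × 10⁴ per well and allowed 24 h recovery. Then treated with compound plus LPS 100 ng/mL for 18 h. Lysates read after adding luciferase assay reagent. IC50 given as mean ± SE, n = 3.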

MCF7 = assay: Cytotoxicity against human MCF7 cells up to 100 uM after 20 hrs by MTT assay; format: cell-based; details: mcf7, 20 h
Summary of the method: (§1)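 Non-tumorigenic MCF-10A and tumorigenic MCF-7, MDA-MB-231, PC3 and LNCaP cells grown in 96-well plates in their own growth media. Treated with 6.25, 12.5, 25, 50 or 100 µM compound from DMSO stock for 20 h, then MTT added for 2 h. Formazan dissolved in DMSO and absorbance read at 570 nm.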

RAW264.7 [3] = assay: Antiinflammatory activity in mouse RAW264.7 cells assessed as inhibition of LPS-induced nitric oxide production after 24 hrs by Griess assay; format: functional, cell-based; details: RAW264.7, 24 h
Summary of the method: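 Cells plated in RPMI1640, 24 h at 37 °C; medium changed, then compound plus E. coli 055:B5 LPS added. Supernatant mixed with Griess reagent (sulfanilamide/naphthylethylenediamine in H3PO4), 30 min at room temperature in the dark. IC50 given as mean ± SE, n = 3.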

RAW264.7 [4] = assay: Antiinflammatory activity in mouse RAW264.7 cells assessed as reduction of LPS-induced COX2 expression at 5 uM after 4 hrs by Western blot analysis; format: functional, cell-based
Summary of the method: (§2)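 Near-confluent cells treated with rising compound concentrations (1.5–12.0 µM) plus LPS for 4 h at 37 °C. Lysed directly in SDS loading buffer, sonicated, heated, run on 4–15% gels, then transferred. Probed for phospho-IκBα, IκBα, iNOS and COX-2, with β-actin as the loading reference; HRP secondaries used.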

RAW264.7 [5] = assay: Antiinflammatory activity in mouse RAW264.7 cells assessed as reduction of LPS-induced iNOS mRNA expression by quantitative real-time PCR analysis; format: functional, cell-based
Summary of the method: (§3)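 Cells treated with compound (0.7–12.5 µM) plus LPS 100 ng/mL. Total RNA analysed by SYBR Green real-time qPCR, with each gene normalised to GAPDH. Mean ± SD of three independent experiments; one-way ANOVA, p < 0.05 taken as significant.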

RAW264.7 [6] = assay: Antiinflammatory activity in mouse RAW264.7 cells assessed as reduction of LPS-induced IL-6 mRNA expression by quantitative real-time PCR analysis; format: functional, cell-based; summary of the method: as §3
RAW264.7 [7] = assay: Antiinflammatory activity in mouse RAW264.7 cells assessed as reduction of LPS-induced iNOS expression at 5 uM after 4 hrs by Western blot analysis; format: functional, cell-based; summary of the method: as §2
RAW264.7 [8] = assay: Antiinflammatory activity in mouse RAW264.7 cells assessed as reduction of LPS-induced MCP1 mRNA expression by quantitative real-time PCR analysis; format: functional, cell-based; summary of the method: as §3
PC-3 = assay: Cytotoxicity against human PC3 cells up to 100 uM after 20 hrs by MTT assay; format: cell-based; details: pc-3, 20 h; summary of the method: as §1
RAW264.7 [9] = assay: Inhibition of LPS-induced NF-kappaB activation in mouse RAW264.7 cells assessed as reduction of IkappaBalpha phosphorylation at 1.5 to 12 uM after 4 hrs by Western blot analysis; format: cell-based; summary of the method: as §2
LNCaP = assay: Cytotoxicity against human LNCAP cells up to 100 uM after 20 hrs by MTT assay; format: cell-based; summary of the method: as §1
RAW264.7 [10] = assay: Antiinflammatory activity in mouse RAW264.7 cells assessed as reduction of LPS-induced G-CSF mRNA expression by quantitative real-time PCR analysis; format: functional, cell-based; summary of the method: as §3
RAW264.7 [11] = assay: Antiinflammatory activity in mouse RAW264.7 cells assessed as reduction of LPS-induced COX2 mRNA expression by quantitative real-time PCR analysis; format: functional, cell-based; summary of the method: as §3
MDA-MB-231 = assay: Cytotoxicity against human MDA-MB-231 cells up to 100 uM after 20 hrs by MTT assay; format: cell-based; details: mda-mb-231, 20 h; summary of the method: as §1
RAW264.7 [12] = assay: Antiinflammatory activity in mouse RAW264.7 cells assessed as reduction of LPS-induced IL-1beta mRNA expression by quantitative real-time PCR analysis; format: functional, cell-based; summary of the method: as §3
RAW264.7 [13] = assay: Antiinflammatory activity in mouse RAW264.7 cells assessed as reduction of LPS-induced IFN-beta mRNA expression by quantitative real-time PCR analysis; format: functional, cell-based; summary of the method: as §3
RAW264.7 [14] = assay: Antiinflammatory activity in mouse RAW264.7 cells assessed as reduction of LPS-induced IP-10 mRNA expression by quantitative real-time PCR analysis; format: functional, cell-based; summary of the method: as §3
MCF-10A = assay: Cytotoxicity against human MCF10A cells up to 100 uM after 20 hrs by MTT assay; format: cell-based; summary of the method: as §1

| SMILES | IC50 (RAW264.7 [1]) | IC50 [2] | Activity (MCF7) | IC50 (RAW264.7 [3]) | inhibition (RAW264.7 [4]) | IC50 (RAW264.7 [5]) | IC50 (RAW264.7 [6]) | inhibition (RAW264.7 [7]) | IC50 (RAW264.7 [8]) | Activity (PC-3) | inhibition (RAW264.7 [9]) | Activity (LNCaP) | IC50 (RAW264.7 [10]) | IC50 (RAW264.7 [11]) | Activity (MDA-MB-231) | IC50 (RAW264.7 [12]) | IC50 (RAW264.7 [13]) | IC50 (RAW264.7 [14]) | Activity (MCF-10A) |
| --- | --- | --- | --- | --- | --- | --- | --- | --- | --- | --- | --- | --- | --- | --- | --- | --- | --- | --- | --- |
| CC(=O)O[C@H]1[C@@H]2OC(=O)C=C[C@@H]2O[C@@H]1c1ccccc1 [(+)-3-O-ACETYLALTHOLACTONE] | 36.1 µM | 34.3 µM |  |  |  |  |  |  |  |  |  |  |  |  |  |  |  |  |  |
| O=C1C=C[C@@H]2O[C@H](c3ccccc3)[C@@H](O)[C@@H]2O1 [ALTHOLACTONE] | 43.4 µM | 6.7 µM | Non-toxic | 0.8 µM | Active | 2 µM | 0.9 µM | Active | 4 µM | Non-toxic | Active | Non-toxic | 4 µM | 3 µM | Non-toxic | 3 µM | 0.8 µM | 5 µM | Non-toxic |
| O=C1C=CC[C@H](/C=C/c2ccccc2)O1 [GONIOTHALAMIN] | 34.2 µM | 27.4 µM |  |  |  |  |  |  |  |  |  |  |  |  |  |  |  |  |  |
